Measurements: ChEMBL document CHEMBL2321792, “Synthesis and antimalarial activity of 3,3-spiroanellated 5,6-disubstituted 1,2,4-trioxanes” (ACS Med Chem Lett, 2013)
pIC50: −log10 of the molar value. ≈ marks a conversion by molar mass, not a printed value. Calls of active or inactive are those of the source. The rule behind the calls is not given here.

Key:
[1] = tested on: Plasmodium yoelii nigeriensis; assay: Antimalarial activity against chloroquine, mefloquine and halofantrine-resistant Plasmodium yoelii nigeriensis infected in Swiss mouse assessed as suppression of parasitemia at 96 mg/kg, po administered for 4 days measured on day 4; type: functional; settings: 96 h
Outline: (§1)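 Swiss mice infected with multidrug-resistant P. yoelii nigeriensis were treated by the Peters procedure: 5 per group, dosed daily for 4 days, oral or i.m. Parasitaemia was read on day 4 against an untreated control group. Suppression = [(c − t)/c] × 100, where c is control and t is treated parasitaemia. 100% means parasites were below the detection limit.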

[2] = tested on: Plasmodium yoelii nigeriensis; assay: Antimalarial activity against chloroquine, mefloquine and halofantrine-resistant Plasmodium yoelii nigeriensis infected in Swiss mouse assessed as protection against parasite-induced mortality at 96 mg/kg, po administered for 4 days measured on day 28; type: functional, organism-based; parameters: dose 96 mg/kg, route po po po po po po po po po po po
Outline: (§2)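 Peters 4-day test in Swiss mice infected with multidrug-resistant P. yoelii nigeriensis. Groups of 5 mice were dosed once daily for 4 days at the stated mg/kg, oral or i.m. Mice were followed to day 28. Protection is the percentage of treated mice surviving to day 28, read from the alive/total count per group.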

[3] = tested on: Plasmodium yoelii nigeriensis; assay: Antimalarial activity against chloroquine, mefloquine and halofantrine-resistant Plasmodium yoelii nigeriensis infected in Swiss mouse assessed as suppression of parasitemia at 96 mg/kg, im administered for 4 days measured on day 4; type: functional; settings: 96 h, route intramuscular; outline: as §1
[4] = tested on: Plasmodium yoelii nigeriensis; assay: Antimalarial activity against chloroquine, mefloquine and halofantrine-resistant Plasmodium yoelii nigeriensis infected in Swiss mouse assessed as protection against parasite-induced mortality at 96 mg/kg, im administered for 4 days measured on day 28; type: functional, organism-based; parameters: dose 96 mg/kg; outline: as §2
[5] = tested on: Plasmodium yoelii nigeriensis; assay: Antimalarial activity against chloroquine, mefloquine and halofantrine-resistant Plasmodium yoelii nigeriensis infected in Swiss mouse assessed as protection against parasite-induced mortality at 48 mg/kg, po administered for 4 days measured on day 28; type: functional; outline: as §2
[6] = tested on: Plasmodium yoelii nigeriensis; assay: Antimalarial activity against chloroquine, mefloquine and halofantrine-resistant Plasmodium yoelii nigeriensis infected in Swiss mouse assessed as suppression of parasitemia at 24 mg/kg, po administered for 4 days measured on day 4; type: functional; settings: 96 h; outline: as §1
[7] = tested on: Plasmodium yoelii nigeriensis; assay: Antimalarial activity against chloroquine, mefloquine and halofantrine-resistant Plasmodium yoelii nigeriensis infected in Swiss mouse assessed as protection against parasite-induced mortality at 24 mg/kg, po administered for 4 days measured on day 28; type: functional; outline: as §2
[8] = Half life in rat liver microsomes at […] by HPLC-PDA analysis; type: ADME, Microsome
[9] = Solubility of the compound in distilled water after 24 hrs by shake flask method; type: physicochemical
[10] = Effective permeability coefficient of the compound in Sprague-Dawley rat intestine at 10 uM by In-situ single pass intestinal perfusion technique; type: ADME, tissue-based; settings: other: in situ single pass intestinal perfusion, read-out: Peff
[11] = tested on: Plasmodium yoelii nigeriensis; assay: Antimalarial activity against chloroquine, mefloquine and halofantrine-resistant Plasmodium yoelii nigeriensis infected in Swiss mouse assessed as protection against parasite-induced mortality at 12 mg/kg, po administered for 4 days measured on day 28; type: functional, organism-based; parameters: dose 12 mg/kg; outline: as §2
Plasma = assay: Fraction unbound in rat plasma at 10 uM by ultra-filtration method; type: ADME, cell-free
[12] = tested on: Plasmodium yoelii nigeriensis; assay: Antimalarial activity against chloroquine, mefloquine and halofantrine-resistant Plasmodium yoelii nigeriensis infected in Swiss mouse assessed as suppression of parasitemia at 12 mg/kg, po administered for 4 days measured on day 4; type: functional; settings: 96 h; outline: as §1
[13] = Distribution coefficient, log D of the compound at pH 7.4 by HPLC-PDA analysis; type: physicochemical; settings: octanol/water
[14] = Intrinsic clearance in rat liver microsomes at […] by HPLC-PDA analysis; type: ADME, Microsome; settings: read-out: CLH
[15] = tested on: Plasmodium yoelii nigeriensis; assay: Antimalarial activity against chloroquine, mefloquine and halofantrine-resistant Plasmodium yoelii nigeriensis infected in Swiss mouse assessed as suppression of parasitemia at 48 mg/kg, po administered for 4 days measured on day 4; type: functional; settings: 96 h; outline: as §1
Cytochrome P450 2C11 = target: T1, Cytochrome P450 2C11 (Rattus norvegicus, UniProt P08683); assay: Inhibition of CYP2C11 in rat liver microsome using diclofenac as substrate by HPLC-PDA analysis; type: ADME, microsomes
T1 sequence (P08683 whole entry): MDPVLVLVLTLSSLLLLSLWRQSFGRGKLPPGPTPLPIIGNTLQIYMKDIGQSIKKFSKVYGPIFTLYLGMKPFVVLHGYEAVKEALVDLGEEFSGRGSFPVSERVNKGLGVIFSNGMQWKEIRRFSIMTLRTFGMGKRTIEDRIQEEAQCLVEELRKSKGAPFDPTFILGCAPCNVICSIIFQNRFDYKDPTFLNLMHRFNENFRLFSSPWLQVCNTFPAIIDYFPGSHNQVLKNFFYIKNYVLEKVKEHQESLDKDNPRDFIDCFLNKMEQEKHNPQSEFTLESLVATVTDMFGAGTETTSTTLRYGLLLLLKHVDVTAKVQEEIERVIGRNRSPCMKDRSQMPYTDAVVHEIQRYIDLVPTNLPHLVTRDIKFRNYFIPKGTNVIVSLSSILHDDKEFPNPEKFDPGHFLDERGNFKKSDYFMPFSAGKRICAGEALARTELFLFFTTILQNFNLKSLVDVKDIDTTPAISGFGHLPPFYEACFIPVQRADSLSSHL

Cytochrome P450 1A2 = target: T2, Cytochrome P450 1A2 (Rattus norvegicus, UniProt P04799); assay: Inhibition of CYP1A2 in rat liver microsome using phenacetin as substrate by HPLC-PDA analysis; type: ADME, microsomes
T2 sequence (P04799 whole entry): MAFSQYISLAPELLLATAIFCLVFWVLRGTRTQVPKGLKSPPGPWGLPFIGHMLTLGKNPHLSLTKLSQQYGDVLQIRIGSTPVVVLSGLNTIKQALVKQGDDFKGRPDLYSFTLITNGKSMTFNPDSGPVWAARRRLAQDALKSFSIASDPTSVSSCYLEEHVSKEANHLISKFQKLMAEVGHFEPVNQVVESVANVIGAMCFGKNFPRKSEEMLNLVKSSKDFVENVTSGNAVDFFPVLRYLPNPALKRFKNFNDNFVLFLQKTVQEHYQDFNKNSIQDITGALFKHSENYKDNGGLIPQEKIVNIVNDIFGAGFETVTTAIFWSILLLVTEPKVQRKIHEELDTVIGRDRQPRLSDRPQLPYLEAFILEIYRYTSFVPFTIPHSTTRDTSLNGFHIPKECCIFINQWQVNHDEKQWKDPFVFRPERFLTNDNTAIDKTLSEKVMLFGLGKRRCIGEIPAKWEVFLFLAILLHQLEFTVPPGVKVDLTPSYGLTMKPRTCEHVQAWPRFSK

[16] = Metabolic stability in rat liver microsomes at […] after 30 mins by HPLC-PDA analysis; type: ADME, Microsome; settings: read-out: Stability
[17] = Inhibition of CYP3A in rat liver microsome using testosterone as substrate by HPLC-PDA analysis; type: ADME, microsomes
Cytochrome P450 2D4 = target: T3, Cytochrome P450 2D4 (Rattus norvegicus, UniProt Q64680); assay: Inhibition of CYP2D4 in rat liver microsome using dextromethorphan as substrate by HPLC-PDA analysis; type: ADME, microsomes
T3 sequence (Q64680 whole entry): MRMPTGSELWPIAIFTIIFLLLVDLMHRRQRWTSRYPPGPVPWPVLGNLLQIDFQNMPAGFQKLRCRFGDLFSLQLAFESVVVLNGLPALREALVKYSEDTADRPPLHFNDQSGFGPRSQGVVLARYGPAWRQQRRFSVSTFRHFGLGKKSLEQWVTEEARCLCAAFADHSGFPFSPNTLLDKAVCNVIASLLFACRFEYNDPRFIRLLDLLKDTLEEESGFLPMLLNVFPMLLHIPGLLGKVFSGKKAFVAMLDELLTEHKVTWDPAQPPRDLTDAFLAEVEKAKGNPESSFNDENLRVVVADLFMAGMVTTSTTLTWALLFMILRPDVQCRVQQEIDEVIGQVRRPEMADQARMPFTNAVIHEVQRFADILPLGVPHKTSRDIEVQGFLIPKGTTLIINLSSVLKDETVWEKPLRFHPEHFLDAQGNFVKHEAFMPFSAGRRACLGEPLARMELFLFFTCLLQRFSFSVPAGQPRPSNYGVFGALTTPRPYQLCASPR

Row | SMILES | inhibition in vivo at 96 mg/kg [1] [%] | Activity [2] | inhibition in vivo at 96 mg/kg [3] [%] | Activity [4] | also measured
1 | C=C(c1ccc(F)cc1)[C@H]1OOC2(CCCC2)O[C@@H]1c1ccc(F)cc1 (relative stereo) | 22.5 | inactive | – | – | –
2 | C=C(c1ccccc1)[C@H]1OOC2(CCCCC2)O[C@@H]1c1ccccc1 (relative stereo) | 34.5 | inactive | 22.3 | inactive | –
3 | C=C(c1ccc(Cl)cc1)[C@H]1OOC2(CCCCC2)O[C@@H]1c1ccc(Cl)cc1 (relative stereo) | 100 | – | 3.45 | inactive | Activity [5]: Active; inhibition in vivo at 24 mg/kg [6]: 100%; Activity [7]: 100%; half-life [8]: 23 min; solubility thermodynamic at 24 h ([9]; distilled water): 13 µM (≈ 5.27 µg/mL); Papp at 10 µM [10]: 113 ×10⁻⁶ cm/s; Activity [11]: inactive; Fu (Plasma): 0.8%; inhibition in vivo at 12 mg/kg [12]: 100%; logD [13]: 4.23; microsomal CLint [14]: 60.3 µL/min/mg
4 | C=C(c1ccc(C)cc1)[C@H]1OOC2(CCCCC2)O[C@@H]1c1ccc(C)cc1 (relative stereo) | – | – | 16.6 | inactive | Activity [5]: inactive; inhibition in vivo at 24 mg/kg [6]: 49.6%; Activity [7]: inactive; inhibition in vivo at 48 mg/kg [15]: 89.4%
5 | C=C(c1ccc(Br)cc1)[C@H]1OOC2(CCCCC2)O[C@@H]1c1ccc(Br)cc1 (relative stereo) | 100 | – | – | – | –
6 | C=C(c1ccc(F)cc1)[C@H]1OOC2(CCCCC2)O[C@@H]1c1ccc(F)cc1 (relative stereo) | 42.5 | inactive | – | – | –
7 | C=C(c1ccccc1)[C@H]1OOC2(O[C@@H]1c1ccccc1)C1CC3CC(C1)CC2C3 (relative stereo) | 32.4 | inactive | 44.8 | inactive | –
8 | C=C(c1ccc(Cl)cc1)[C@H]1OOC2(O[C@@H]1c1ccc(Cl)cc1)C1CC3CC(C1)CC2C3 (relative stereo) | 77.2 | – | – | – | –
9 | C=C(c1ccc(C)cc1)[C@H]1OOC2(O[C@@H]1c1ccc(C)cc1)C1CC3CC(C1)CC2C3 (relative stereo) | 36.7 | inactive | 5.76 | inactive | –
10 | C=C(c1ccc(OC)cc1)[C@H]1OOC2(O[C@@H]1c1ccc(OC)cc1)C1CC3CC(C1)CC2C3 (relative stereo) | 24.6 | inactive | – | – | –
11 | C=C(c1ccc(Br)cc1)[C@H]1OOC2(O[C@@H]1c1ccc(Br)cc1)C1CC3CC(C1)CC2C3 (relative stereo) | 18.1 | inactive | – | – | –
12 | C=C(c1ccc(F)cc1)[C@H]1OOC2(O[C@@H]1c1ccc(F)cc1)C1CC3CC(C1)CC2C3 (relative stereo) | 16.7 | inactive | – | – | –
13 | C=C(c1ccccc1)[C@H]1OOC2(CCCC2)O[C@@H]1c1ccccc1 (relative stereo) | 23.8 | inactive | 46.9 | inactive | –
14 | C=C(c1ccc(Cl)cc1)[C@H]1OOC2(CCCC2)O[C@@H]1c1ccc(Cl)cc1 (relative stereo) | 63.6 | inactive | – | – | –
15 | C=C(c1ccc(C)cc1)[C@H]1OOC2(CCCC2)O[C@@H]1c1ccc(C)cc1 (relative stereo) | 100 | inactive | – | – | –
16 | C=C(c1ccc(Br)cc1)[C@H]1OOC2(CCCC2)O[C@@H]1c1ccc(Br)cc1 (relative stereo) | – | – | – | – | Activity [5]: 20%; inhibition in vivo at 24 mg/kg [6]: 98.6%; Activity [7]: inactive; inhibition in vivo at 48 mg/kg [15]: 100%
17 | CCO[C@H]1O[C@@H]2O[C@@]3(C)CC[C@H]4[C@H](C)CC[C@@H]([C@H]1C)[C@@]24OO3 [ARTEMOTIL] | – | – | – | – | Activity [5]: 100%; inhibition in vivo at 24 mg/kg [6]: 100%; Activity [7]: 20%; half-life [8]: 47.4 min; pIC50 (Cytochrome P450 2C11): < 4.00; pIC50 (Cytochrome P450 1A2): < 4.00; solubility ([9]; buffer, 24 h): Insoluble; remaining at 0.5 h [16]: 50%; inhibition in vivo at 48 mg/kg [15]: 100%; Fu (Plasma): 1%; logD [13]: 3.6; pIC50 [17]: < 4.00; pIC50 (Cytochrome P450 2D4): < 4.00; microsomal CLint [14]: 36.6 µL/min/mg
